# Assay results taken from PubChem BioAssay.
# A number with no mark means an inactive call. Inconclusive results are not listed. Activity calls are given as the source filed them.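 How the source made its calls, unless noted: active means viability at or below 27.92% in each of two runs, the all-compound median minus 4 SD; inconclusive means no clear call, values can overlap the other calls; inactive means the rest.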
# Tests used:
# [1] = S. cerevisiae growth inhibition in permissive medium (OD615), pilot counter-assay for S. cerevisiae lifespan shortening project, permissive growth control (AID 705;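 active means growth inhibition above 25% in both replicates, a cutoff set 3 SD above the mean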); settings: OD615, 24 h, at 10 µM, stronger effect = higher value
# Outline: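 System: S. cerevisiae with engineered DeaD lifespan system. Medium: SC raffinose/galactose permissive medium. Doses: single compound dose of 10 µM, 0.25% DMSO final. Schedule: 24 h exposure, 30 °C. Measured by: OD615 turbidity read. Read-out: growth inhibition.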
# [2] = S. cerevisiae growth inhibition in restrictive medium, OD615, pilot screen, restrictive growth control, yeast lifespan reduction project (AID 706;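 active means growth inhibition above a set limit, 3 SD over mean compound inhibition, in both replicates, cut at about 43% in these data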;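 further: modified DeaD lifespan yeast strain shifted to restrictive glucose medium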); settings: OD615, 48 h, at 10 µM, stronger effect = higher value
# Outline: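 Assay system – genetically modified Saccharomyces cerevisiae, DeaD replicative lifespan assay strain · Medium – CSMM-D glucose medium · Doses – 10 µM compound, 0.25% DMSO · Times – 4 h pre-incubation, 48 h exposure at 30 °C · Signal – optical density at 615 nm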
# [3] = doxorubicin toxicity protection in MRP-1 cells – H69AR cells, CellTiter-Glo, duplicate, MRP-1 activator project, pilot screen (AID 807;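 active means viability increase at or above a cutoff of the median across tested compounds plus 3 SD, cut at about 8.5% in these data, passing the limit was not always enough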;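 further: compound pretreatment 18-22 h then 72 h combined with doxorubicin; 0% = doxorubicin alone and 100% = vehicle without doxorubicin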); settings: H69AR viability with doxorubicin, CellTiter-Glo luminescence; at 10 µM; stronger effect = higher value
# [4] = viability of HCT116 without oncogenic beta-catenin – human colon tumor cells, pilot screen (AID 823;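 active means cell viability at or below a set limit in both duplicate runs, the limit being the all-compound median minus 4 SD, cut at about 23% in these data, passing the limit was not always enough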;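 further: 0% = wells killed by 20 µM Hyamine and 100% = untreated DMSO cell wells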); settings: HCT116 beta-catenin knockout viability, CellTiter-Glo, 60 h; at 10 µM; stronger effect = lower value
# [5] = viability of PTEN-null HCT116 cells – cell-based, HCT116 clonal line, CellTiter-Glo, pilot screen (AID 824); settings: HCT116 PTEN-deleted viability, 60 h, at 10 µM, stronger effect = lower value;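 further: 0% = 20 µM Hyamine control and 100% = vehicle cell control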
# [6] = RAM pathway blockade in budding yeast – dse1pr::URA3 reporter, 5-FOA selection, pilot screen (AID 869;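 active means inhibition over a set limit, the all-compound mean plus 3 SD, in both replicate runs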;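 further: 0% = DMSO wells with no growth and 100% = 10 µM 1-NA-PP1 with full growth; RAM network block rescues cells from 5-FOA so hits raise OD615 growth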); settings: S. cerevisiae dse1pr::URA3 5-FOA growth, OD615, 2 d; at 10 µM; stronger effect = higher value; strain carries analog-sensitive mutant Cbk1 kinase
# [7] = RAM signaling pathway blockade in yeast – S. cerevisiae, Pdr1DBD-CYC8 efflux-inhibited sensitized strain, primary screen (AID 1298;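 active means RAM network inhibition above 8.4% in each of two replicates, 3 SD over the compound average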;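 further: 0% = DMSO untreated cells without growth and 100% = 10 µM 1-NA-PP1 full growth; higher means more yeast growth rescued from 5-FOA killing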); settings: S. cerevisiae cbk1-as DSE1-URA3 strain, 5-FOA growth OD615, 2 d; at 50 µM; stronger effect = higher value
SMILES,growth inhibition [1],growth inhibition [2],viability increase [3] [%],viability [4] [%],viability [5] [%],inhibition [6] [%],RAM network inhibition [7] [%]
CCOC(=O)c1c(NC(=O)C2CCCN2S(=O)(=O)c2cccc3nsnc23)sc(C)c1C (configuration not stated),-7.06%,-0.39%,0.59,74,72.5,0.565,7.77
CCN(CCNS(=O)(=O)c1ccc2[nH]c(=O)sc2c1)c1ccccc1,0.725%,13%,-1.31,99,87.6,0.01,2.83
Cc1cccc(-n2ncc3c(N(C)Cc4ccccc4)ncnc32)c1,-2.16%,-0.895%,5.35,109,88.7,0.7,4.33
O=C(Cn1nc(Cc2cccnc2)c2ccccc2c1=O)NCC1COc2ccccc2O1 (configuration not stated),3.08%,-0.92%,-1.71,90.5,95.3,1.99,0.96
CCSc1nnc(NC(=O)CCc2ccccc2)s1,0.055%,-7.23%,-1.7,88.7,95.1,3.51,3.66
CCOc1ccccc1N1CCN(C(=O)c2cc(C)oc2C)CC1,-10.5%,-5.64%,-3.37,89.2,93.9,0.04,0.7
CCC(SCC(=O)OC)C(=O)Nc1nnc(C(C)C)s1 (configuration not stated),1.46%,8.39%,-1.27,98.8,98.1,2.43,2.05
COc1ccc2[nH]c(C)c(CN3CCC(C)CC3)c(=O)c2c1,0.03%,-2.44%,-2.02,98.5,90.8,1.03,2.42
Cn1ccnc1-c1nc2ccccc2[nH]c1=O,-6.04%,-15.6%,-1.95,101,95.5,-0.695,-0.73
CC(C)n1c(SCCCc2ccccc2)nc2c1c(=O)[nH]c(=O)n2C,-6.04%,4.52%,-0.9,92.2,87.5,1.95,8.85
N#CCCN(CCC#N)C(=O)c1ccc(Cl)cc1,-2.15%,-11.1%,-1.59,92.7,93.2,1.3,3.78
CC(C)C(NS(=O)(=O)c1ccc2c3c(cccc13)C(=O)N2)C(=O)O (configuration not stated),-4.62%,-4.4%,-0.28,97,93.6,1.71,3.8
COc1cccc(-c2cc(C(=O)Nn3cnnc3)c3ccccc3n2)c1,-12.2%,-11.8%,-3.9,92.5,94.6,1.52,3.38
Cc1ccc(C2CC(c3ccc(F)cc3)Nc3nc(N)nn32)cc1 (configuration not stated),-3.28%,5.93%,-3.44,99.8,86.7,0.25,2.86
COc1cccc(C(=O)Nc2nnc(-c3cccs3)o2)c1,-16.4%,-17%,-4.26,44.8,56.3,0.07,0.16
Cc1ccc(O)c(C(=O)CC(=O)c2cccc(F)c2)c1,35.8% (active),50% (active),-7.04,40.6,47.4,-0.695,-1.45
COc1ccc(NC(=O)c2cc3ccccn3n2)cc1,-2.21%,0.42%,-0.18,81,73.1,-0.545,0.83
CC1CCCCN1Cc1nc2c(c(=O)n(C)c(=O)n2C)n1Cc1cccc2ccccc12 (configuration not stated),-4.17%,-4.83%,-0.2,94.2,89,1.91,2.8

SMILES,growth inhibition [1],growth inhibition [2],viability increase [3] [%],viability [4] [%],viability [5] [%],inhibition [6] [%],RAM network inhibition [7] [%]
CC(C)CC(=O)Nc1c2c(nn1-c1ccc(F)cc1)CSC2,-13.9%,-14.5%,-1.7,91.1,90.9,1.46,5.43
COc1cccc(C2CC(c3cccc(C)c3)n3ncnc3N2)c1 (configuration not stated),-9.14%,-3.84%,-2.07,90,90.4,0.92,0.74
Cc1c(C(=O)NCc2ccc3c(c2)OCO3)sc2nc(-c3ccc(F)cc3)cn12,-13.8%,-14.9%,0.84,108,105,2.14,6.3
Cc1nn(-c2cccc(C(F)(F)F)c2)c(Cl)c1/C=N/n1cnnc1,-2.49%,17%,-6.44,87.7,85.7,-0.18,1.77
COc1ccc(OC)c(NC(=O)c2cnc3n(c2=O)CCS3)c1,-1.9%,-0.45%,-1.5,100,95.9,2.48,7.21
Cc1ccc(C2CC(c3cccc(C)c3)n3nc(N)nc3N2)cc1 (configuration not stated),-0.275%,16.7%,-3.52,89.6,81,1.81,1.43
COc1cc(NC(=O)c2cc3ccccc3o2)c(OC)cc1Cl,-7.12%,-6.08%,-4.12,80.7,73.6,3.16,9.24
Cc1nc(N2CCN(c3ccccc3)CC2)c2c3c(sc2n1)CCC3,-0.345%,29.8%,3,73.8,81.5,1.38,1.62
O=C(Nc1ccccc1C(=O)N1CCOCC1)c1ccco1,-6.66%,-11.1%,-0.74,101,105,0.27,2.67
CP(=O)(COC(=O)c1ccccc1)COC(=O)c1ccccc1,-20.8%,-19%,-0.63,100,96.5,3.13,1.26
COc1ccc(-c2cn3c(C)c(C(=O)NCc4ccc5c(c4)OCO5)sc3n2)cc1,-4.21%,7.5%,-3.02,99.8,100,3.06,3.34
COc1ccc(CNc2oc(C)nc2C#N)cc1,-0.095%,5.62%,-1.84,98.6,93.1,0.24,6.09
O=C1CC(c2ccccc2)CN1C(=O)c1ccccc1 (configuration not stated),2.52%,-1.8%,1.53,104,98.6,2.67,6.11
O=C(O)CCC(=O)N1CCc2cc(S(=O)(=O)N3CCC(Cc4ccccc4)CC3)ccc21,-6.24%,0.935%,-2.63,97.8,82.2,1.47,3.85
COc1ccc(OC)c(NC(=O)c2ccc(CN3CCOCC3)cc2)c1,9.65%,0.145%,0.88,104,111,1.52,4.85
CC(C)n1c(CCCO)nc2ccccc21,-11.3%,-5.23%,-1.64,95.7,88.1,0.93,0.19
Cn1nc(CC(=O)NC2CCCCCC2)c2ccccc2c1=O,3.21%,6.03%,-2.58,62.4,76.4,0.825,1.38
O=S(=O)(NC1CCCCC1)c1cccc(-c2nnc(-c3ccccc3)o2)c1,-12.2%,-20.6%,0.12,88.7,81.2,0.285,3.44
